Compound activity deposited in PubChem BioAssay by several laboratories.
Rev-RRE block: inhibitors of HIV-1 Rev-RRE RNA interaction. Rev peptide-RRE RNA binding, FRET. inhibition, % at 8 µM. 0.79% of 97,000 active. AID 704;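 active = inhibition above the screen-wide mean plus 3 SD, cut at about 35% in these data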
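Test system: labelled RRE RNA duplex and labelled Rev peptide. Times: 5 min compound–RNA preincubation, then 15 min with peptide, 25 °C. Doses: single-dose 8 µM. Measured by: FRET, excitation 480 nm, emission 540 nm donor and 671 nm acceptor. Measure: % inhibition of FRET ratio versus controls.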
FAK inh: blocks human focal adhesion kinase activity; inhibition, %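 (tested at 7 µM)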; biochemical FAK kinase activity assay; 0.84% of 97,000 active; AID 727
PLK1 kinase inh: inhibitors of human PLK1 kinase; P53350; AID 619; recombinant PLK1 kinase, TR-FRET peptide phosphorylation; inhibition, % at 10 µM; 0.53% of 97,000 active;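 active = inhibition of 50% or more in the single-concentration screen; inactive = inhibition below 50%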
Plk1 PBD FP: Plk1 (human) PBD binding inhibition | inhibition, %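 (tested at about 20 µM)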 | AID 693 | Plk1 PBD phosphopeptide binding, fluorescence polarization | 0.13% of 97,000 active; in the data active = inhibition above about 34%, passing the limit was not always enough
PTK2B oligo ant: Pyk2 (human) oligomerization antagonism; Q14289; Q293 cells, Pyk2 FERM NanoBiT luminescence; active compounds read low; z-score (the deposit names both 25 µM and 10 µM); 0.83% of 99,000 active; AID 1347419;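 active = Z-score of -3 or lower, scaled per plate to the spread of control and sample wells; inactive = z-score above -3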;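 note: negative z-score means lost luminescence so less FERM oligomerization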
Cav3 T inh: inhibitors of human Cav3.2 T-type calcium channel; B-score at 10 µM; Cav3.2-expressing cells, Fluo-4 calcium fluorescence FDSS; active compounds read low; AID 449739; O95180; 4% of 100,000 active;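 active = single-dose well whose peak fluorescence ratio is a statistical outlier from its plate by either plate-standardised score or position-corrected B-score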
FAK inh conf: FAK (human) inhibition confirmed. shares compounds with FAK inh. FAK kinase biochemical inhibition assay. inhibition, % at 7 µM. 28% of 750 active
A number is an active result; n = inactive; x = not tested or not shown. Only some compounds are listed: those with a hit (about 5.8% of all), similar ones and a draw of the others. Cut-off read from the data, not from the text of the source, unless noted: active = inhibition above about 19%; inactive = the rest.

SMILES | Rev-RRE block | FAK inh | PLK1 kinase inh | Plk1 PBD FP | PTK2B oligo ant | Cav3 T inh | FAK inh conf
CCN1C(=O)c2cccc3c(S(=O)(=O)NCc4ccco4)ccc1c23 | n | 20.6 | n | n | n | n | n
COc1ccc(C(=O)NC(Nc2ccccc2)C(Cl)(Cl)Cl)cc1 (stereo unspecified) | n | n | n | n | n | n | x
FC(F)(F)c1ccc(CN2CCCCCC2)cc1 | n | n | n | n | n | n | x
CSc1ccc(CNc2ccc(Cl)cc2)cc1 | n | n | n | n | n | n | x
Cc1ccc(N2C(=O)[C@@H]3[C@H](C2=O)C2c4ccccc4C=CN2[C@@H]3C(=O)c2ccco2)cc1 (stereo partly specified) | n | 32.2 | n | n | n | n | n
CCOC(=O)C1=C(C)N(c2ccccc2)C(=O)/C1=C\c1cccs1 | x | x | x | x | n | x | x
CC(C(=O)NC1CCCC1)N(C(=O)c1snc(C(N)=O)c1N)c1ccc2c(c1)OCCO2 (stereo unspecified) | n | 21.2 | n | n | n | n | n
O=C(CSc1nc2ccccc2c(=O)n1Cc1ccco1)N1CCCCCC1 | n | 36.0 | n | n | n | n | n
CCc1ccc(CNc2ccc(O)cc2)cc1 | n | 56.3 | n | n | n | n | n
COc1cc(C2Nc3ccc4ncccc4c3C3=C2C(=O)CCC3)cc(OC)c1O (stereo unspecified) | n | 47.9 | n | n | n | n | 28.8
COCCNC(=O)c1ccc2c(=O)n(Cc3ccco3)c(SCC(=O)NC3CCCCC3)nc2c1 | n | 32.7 | n | n | n | n | n
COC(=O)c1cccc2c1-c1ccccc1/C2=N/O | n | 49.6 | n | n | n | x | 28.5
Cc1cc(/C=N/NC(=O)c2cccc([N+](=O)[O-])c2)c(C)n1-c1ccc(Cl)cc1Cl | n | 19.9 | n | n | n | -6.42 | n
C(=C\c1ccccc1)/CSc1nnc(-c2ccncc2)n1Cc1ccco1 | x | x | x | x | n | n | x
COc1ccc(C(=O)C(CO)Oc2ccccc2OC)cc1OC (stereo unspecified) | n | n | n | n | n | x | x
COc1cccc(-c2nc(-c3ccccn3)no2)c1 | n | 98.3 | n | n | x | n | n
Fc1ccc(-n2nnc(-c3nccs3)n2)cc1 | x | x | x | x | x | n | x
C=CCn1c(SCC(=O)N2CCCC2)nc2scc(-c3cccs3)c2c1=O | n | 40.5 | n | n | n | x | 30.5
CN1CCC(N(C)C(=O)CCc2nc3ccccc3c(=O)[nH]2)CC1 | n | n | n | n | n | n | x
CC1(C)CCCN(C(=O)c2coc(=O)c(Br)c2)C1 | n | 45.6 | n | n | n | n | 67.7
COc1ccccc1S(=O)Cc1ccc(C(=O)NCc2ccccc2Cl)o1 (stereo unspecified) | n | n | n | n | x | n | x
CCn1c(=O)c(C(=O)Nc2nc3ccccc3[nH]2)c(O)c2ccccc21 | n | 23.5 | n | n | n | n | 20.9
Cn1c(C(=O)N2CCCc3ccccc32)cc2sccc21 | n | n | n | n | n | n | x
C=CCNc1oc(-c2cccs2)nc1C#N | n | n | n | n | n | n | x
NS(=O)(=O)c1ccc(NS(=O)(=O)c2ccc(NC(=O)c3ccc(-c4ccccc4)cc3)cc2)cc1 | n | 29.6 | n | n | n | x | n
SMILES | Rev-RRE block | FAK inh | PLK1 kinase inh | Plk1 PBD FP | PTK2B oligo ant | Cav3 T inh | FAK inh conf
CC(C)=CC1C(C(=O)Nc2ccc(Br)cn2)C1(C)C (stereo unspecified) | n | 26.8 | n | n | n | x | n
CCOC(=O)CNC(=O)c1sc2ncnc(N3CCc4ccccc4C3)c2c1C | n | 42.4 | n | n | n | x | 33.5
O=C(Oc1ccc2c(c1)OCO2)c1cc2c(s1)CCC2 | n | 23.9 | n | n | n | n | n
COCCSc1ccccc1C(=O)Nc1nncs1 | n | n | n | n | n | n | x
CC(=O)Nc1ccc(Nc2c3c4c(cccc4n(C)c2=O)C(=O)c2ccccc2-3)cc1 | x | x | x | x | n | x | x
O=c1oc2ccccc2n1CCn1c2ccccc2c2nc3ccccc3nc21 | n | 29.7 | n | n | -3.11 | n | 45.6
COC(=O)C1=C(N)Oc2cc(C)n(CCN3CCOCC3)c(=O)c2C1c1cccnc1 (stereo unspecified) | n | n | n | n | n | n | x
CCOC(=O)c1c(N)nn(C(=O)C(C)C)c1-c1ccccc1 | n | n | n | n | n | n | x
